Assay results taken from ChEMBL document CHEMBL1255392, “Pharmacokinetics of acyclovir and its metabolites in cerebrospinal fluid and systemic circulation after administration of high-dose valacyclovir in subjects with normal and impaired renal function” (Antimicrob Agents Chemother, 2010).

Columns and labels:
Homo sapiens [1] = assay: Tmax in human CSF with chronic kidney disease assessed as CMMG level at 1500 mg, po every 12 hrs measured after fifth dose by LC/MS; format: ADME, organism-based, Cerebrospinal fluid; conditions: in vivo
Summary of the method: (§1)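 Three CKD adults (CrCl ~15–30 ml/min) fasted around the final dose. Lumbar intrathecal catheter CSF and EDTA venous blood were taken predose and at 0.5–8 h plus 12 h, then stored at −70°C. Metabolites in serum/CSF were measured by SPE with isotope-labelled internal standards, reversed-phase HPLC and positive-ion MRM MS.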

Homo sapiens [2] = assay: Ratio of Cmax in human CSF to Cmax in human plasma with normal renal function assessed as CMMG level at 2000 mg, po every 6 hrs measured after fifth dose by LC/MS; format: ADME, organism-based
Summary of the method: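 For each normal-renal-function subject, the metabolite CSF Cmax was divided by the serum Cmax from samples taken 0–8 h after the fifth dose. Both were measured by LC/MS with isotope-labelled internal standards, and the ratio is given as mean ± SD.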

Homo sapiens [3] = assay: AUC (0 to 6 hrs) in human CSF with normal renal function assessed as CMMG level at 2000 mg, po every 6 hrs measured after fifth dose by LC/MS; format: ADME, organism-based; set-up: time < 6 hr, dose 2000 mg, route oral; conditions: in vivo
Summary of the method: (§2)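 Six volunteers with normal renal function fasted from 8 h before to 2 h after the fifth dose. Intrathecal-catheter CSF and venous blood were sampled at 0–8 h and stored at −70°C. Noncompartmental Cmax, tmax and AUCτ (0–6 h) were derived; Cavg = AUCτ/τ.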

Homo sapiens [4] = assay: Drug level in human CSF with normal renal function assessed as CMMG level at 2000 mg, po every 6 hrs measured after fifth dose by LC/MS; format: ADME, organism-based; conditions: in vivo, read-out: Drug uptake; summary of the method: as §2
Homo sapiens [5] = assay: Drug level in human plasma with chronic kidney disease assessed as CMMG level at 1500 mg, po every 12 hrs measured after fifth dose by LC/MS; format: ADME, organism-based; conditions: in vivo, read-out: Drug uptake; summary of the method: as §1
Homo sapiens [6] = assay: Cmax in human CSF with chronic kidney disease assessed as CMMG level at 1500 mg, po every 12 hrs measured after fifth dose by LC/MS; format: ADME, organism-based, Cerebrospinal fluid; set-up: dose 1500 mg, route oral; conditions: in vivo; summary of the method: as §1
Homo sapiens [7] = assay: AUC (0 to 12 hrs) in human CSF with chronic kidney disease assessed as CMMG level at 1500 mg, po every 12 hrs measured after fifth dose by LC/MS; format: ADME, organism-based; set-up: time < 12 hr, dose 1500 mg, route oral; conditions: in vivo; summary of the method: as §1
Homo sapiens [8] = assay: AUC (0 to 12 hrs) in human systemic circulation with chronic kidney disease assessed as CMMG level at 1500 mg, po every 12 hrs measured after fifth dose by LC/MS; format: ADME, organism-based; set-up: dose 1500 mg, time < 12 hr, route oral; conditions: in vivo; summary of the method: as §1
Homo sapiens [9] = assay: Cmax in human CSF with normal renal function assessed as CMMG level at 2000 mg, po every 6 hrs measured after fifth dose by LC/MS; format: ADME, organism-based, Cerebrospinal fluid; set-up: dose 2000 mg, route oral; conditions: in vivo; summary of the method: as §2
Homo sapiens [10] = assay: Ratio of Cmax in human CSF to Cmax in human plasma with chronic kidney disease assessed as CMMG level at 1500 mg, po every 12 hrs measured after fifth dose by LC/MS; format: ADME, organism-based
Homo sapiens [11] = assay: AUC (0 to 6 hrs) in human systemic circulation with normal renal function assessed as CMMG level at 2000 mg, po every 6 hrs measured after fifth dose by LC/MS; format: ADME, organism-based, Plasma; set-up: dose 2000 mg, time < 6 hr, route oral; conditions: in vivo; summary of the method: as §2
Homo sapiens [12] = assay: Drug level in human plasma with normal renal function assessed as CMMG level at 2000 mg, po every 6 hrs measured after fifth dose by LC/MS; format: ADME, organism-based; conditions: in vivo, read-out: Drug uptake; summary of the method: as §2
Homo sapiens [13] = assay: Cmax in human systemic circulation with chronic kidney disease assessed as CMMG level at 1500 mg, po every 12 hrs measured after fifth dose by LC/MS; format: ADME, organism-based; set-up: dose 1500 mg, route oral; conditions: in vivo; summary of the method: as §1
Homo sapiens [14] = assay: Cmax in human systemic circulation with normal renal function assessed as CMMG level at 2000 mg, po every 6 hrs measured after fifth dose by LC/MS; format: ADME, organism-based; set-up: dose 2000 mg, route oral; conditions: in vivo; summary of the method: as §2
Homo sapiens [15] = assay: Tmax in human systemic circulation with normal renal function assessed as CMMG level at 2000 mg, po every 6 hrs measured after fifth dose by LC/MS; format: ADME, organism-based; conditions: in vivo; summary of the method: as §2
Homo sapiens [16] = assay: Drug level in human CSF with chronic kidney disease assessed as CMMG level at 1500 mg, po every 12 hrs measured after fifth dose by LC/MS; format: ADME, organism-based; conditions: in vivo, read-out: Drug uptake; summary of the method: as §1
Homo sapiens [17] = assay: Tmax in human systemic circulation with chronic kidney disease assessed as CMMG level at 1500 mg, po every 12 hrs measured after fifth dose by LC/MS; format: ADME, organism-based; conditions: in vivo; summary of the method: as §1
Homo sapiens [18] = assay: Tmax in human CSF with normal renal function assessed as CMMG level at 2000 mg, po every 6 hrs measured after fifth dose by LC/MS; format: ADME, organism-based, Cerebrospinal fluid; conditions: in vivo; summary of the method: as §2

Tmax (Homo sapiens [1]): 6.7 h
Ratio (Homo sapiens [2]): 0.025
AUC (Homo sapiens [3]): 0.42 µM·h
concentration (Homo sapiens [4]): 70 nM
concentration (Homo sapiens [5]): 12000 nM
Cmax (Homo sapiens [6]): 370 nM
AUC (Homo sapiens [7]): 3.8 µM·h
AUC (Homo sapiens [8]): 148 µM·h
Cmax (Homo sapiens [9]): 95 nM
Ratio (Homo sapiens [10]): 0.025
AUC (Homo sapiens [11]): 17 µM·h
concentration (Homo sapiens [12]): 2900 nM
Cmax (Homo sapiens [13]): 15000 nM
Cmax (Homo sapiens [14]): 4100 nM
Tmax (Homo sapiens [15]): 3.3 h
concentration (Homo sapiens [16]): 310 nM
Tmax (Homo sapiens [17]): 4.3 h
Tmax (Homo sapiens [18]): 1.8 h
SMILES: Nc1nc2c(ncn2COCC(=O)O)c(=O)[nH]1
